Experiment [1] addresses T1, Amine oxidase [flavin-containing] A (Rattus norvegicus, UniProt P21396).
T1 sequence (P21396 whole entry): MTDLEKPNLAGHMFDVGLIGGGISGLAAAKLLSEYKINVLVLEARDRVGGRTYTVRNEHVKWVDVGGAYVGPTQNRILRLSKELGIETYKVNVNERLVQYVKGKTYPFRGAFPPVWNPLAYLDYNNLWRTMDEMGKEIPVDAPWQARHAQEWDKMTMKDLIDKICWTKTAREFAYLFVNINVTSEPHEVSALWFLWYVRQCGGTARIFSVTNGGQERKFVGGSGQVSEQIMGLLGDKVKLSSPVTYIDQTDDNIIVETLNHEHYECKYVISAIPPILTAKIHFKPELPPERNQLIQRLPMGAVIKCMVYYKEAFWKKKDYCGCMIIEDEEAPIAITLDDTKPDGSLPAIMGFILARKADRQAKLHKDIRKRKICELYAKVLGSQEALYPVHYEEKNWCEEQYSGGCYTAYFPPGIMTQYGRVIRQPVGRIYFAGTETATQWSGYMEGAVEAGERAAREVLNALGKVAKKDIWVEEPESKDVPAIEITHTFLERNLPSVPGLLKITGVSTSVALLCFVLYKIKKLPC
The experiment can be described thus: Inhibition of rat brain MAOA. The method, boiled down:
(§1)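 Enzyme was a crude brain mitochondrial suspension from male Sprague–Dawley rats (180–220 g). Substrates were 5-HT 100 μM for MAO-A and DMAPEA 5 μM for MAO-B. Substrates and metabolites were measured by C18 reverse-phase HPLC with electrochemical detection. IC50 was taken from % inhibition versus -log concentration, at least two experiments in triplicate, mean ± SD. Ki came from Cheng-Prusoff.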

For experiment [2], the target named is T2, Amine oxidase [flavin-containing] B (Rattus norvegicus, UniProt P19643).
T2 sequence (P19643 whole entry): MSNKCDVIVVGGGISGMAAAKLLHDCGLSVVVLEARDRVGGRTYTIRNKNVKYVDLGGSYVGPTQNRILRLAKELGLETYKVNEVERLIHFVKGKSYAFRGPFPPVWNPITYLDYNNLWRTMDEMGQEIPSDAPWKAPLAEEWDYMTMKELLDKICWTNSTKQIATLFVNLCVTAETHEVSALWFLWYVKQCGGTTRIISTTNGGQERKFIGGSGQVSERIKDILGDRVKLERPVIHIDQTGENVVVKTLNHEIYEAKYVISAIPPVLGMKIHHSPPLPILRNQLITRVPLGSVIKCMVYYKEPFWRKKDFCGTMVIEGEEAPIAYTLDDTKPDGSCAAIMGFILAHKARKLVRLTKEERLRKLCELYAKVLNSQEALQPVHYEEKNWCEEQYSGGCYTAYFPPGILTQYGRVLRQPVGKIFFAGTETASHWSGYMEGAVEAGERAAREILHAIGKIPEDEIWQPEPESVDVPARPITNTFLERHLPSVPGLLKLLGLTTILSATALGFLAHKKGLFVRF
The experiment can be described thus: Inhibition of rat brain MAOB. The method, boiled down: as §1

The target of experiment [3] is T3, Amine oxidase [flavin-containing] A (Homo sapiens, UniProt P21397).
T3 sequence (P21397 whole entry): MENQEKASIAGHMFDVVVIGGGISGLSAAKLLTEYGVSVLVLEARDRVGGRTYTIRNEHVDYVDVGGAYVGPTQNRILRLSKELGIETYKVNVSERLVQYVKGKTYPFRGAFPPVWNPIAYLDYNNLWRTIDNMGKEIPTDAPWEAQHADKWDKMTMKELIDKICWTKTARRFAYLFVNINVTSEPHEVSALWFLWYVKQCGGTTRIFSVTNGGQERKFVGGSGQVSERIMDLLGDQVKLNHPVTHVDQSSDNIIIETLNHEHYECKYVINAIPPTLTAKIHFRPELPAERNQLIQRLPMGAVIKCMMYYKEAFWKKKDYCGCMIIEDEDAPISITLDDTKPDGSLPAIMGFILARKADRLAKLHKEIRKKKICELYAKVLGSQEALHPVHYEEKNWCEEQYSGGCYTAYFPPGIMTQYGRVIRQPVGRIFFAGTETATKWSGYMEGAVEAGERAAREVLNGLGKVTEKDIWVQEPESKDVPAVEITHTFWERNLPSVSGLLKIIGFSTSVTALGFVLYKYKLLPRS
Put plainly: Inhibition of human recombinant MAOA expressed in Pichia pastoris. Summed up:
(§2)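 Purified recombinant enzyme desalted on Sephadex G-25 into 50 mM potassium phosphate pH 7.5 with 0.8% β-octyl-glucoside. Activity was read spectrophotometrically with and without inhibitor in 50 mM HEPES pH 7.5 with 0.5% reduced Triton X-100 at 25°C. Substrates were kynuramine for MAO-A and benzylamine for MAO-B.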

For experiment [4], the target named is T4, Amine oxidase [flavin-containing] B (Homo sapiens, UniProt P27338).
T4 sequence (P27338 whole entry): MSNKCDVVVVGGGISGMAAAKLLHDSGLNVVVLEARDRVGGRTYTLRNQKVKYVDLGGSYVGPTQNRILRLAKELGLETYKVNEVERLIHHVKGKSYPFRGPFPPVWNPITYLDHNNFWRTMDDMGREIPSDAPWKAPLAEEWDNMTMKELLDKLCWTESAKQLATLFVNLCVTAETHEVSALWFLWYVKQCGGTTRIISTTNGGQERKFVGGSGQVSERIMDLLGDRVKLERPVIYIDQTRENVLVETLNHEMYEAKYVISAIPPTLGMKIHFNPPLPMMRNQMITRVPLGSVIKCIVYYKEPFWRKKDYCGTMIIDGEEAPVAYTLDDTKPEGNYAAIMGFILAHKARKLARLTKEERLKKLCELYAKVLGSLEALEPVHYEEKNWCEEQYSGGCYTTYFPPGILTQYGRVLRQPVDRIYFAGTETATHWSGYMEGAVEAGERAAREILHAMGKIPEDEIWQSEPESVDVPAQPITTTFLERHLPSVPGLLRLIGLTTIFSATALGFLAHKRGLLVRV
The experiment can be described thus: Inhibition of human recombinant MAOB expressed in Pichia pastoris. Summed up:
as §2

Consider `CCCSc1ccc(C[C@H](C)N)cc1`, for which the Ki – broadly, the equilibrium dissociation constant of an inhibitor or competing ligand from its target – in experiment [1] was 0.115 µM; in experiment [2] it was 15000 µM; in experiment [3], 0.03 µM; in experiment [4] it was 14 µM.
For `CCSc1ccc(C[C@H](C)N)cc1` the same measures were 0.054 µM, > 100 µM, 0.075 µM and > 100 µM.
On the same counts, the results for `CCCCSc1ccc(C[C@H](C)N)cc1` are 0.392 µM, 8.92 µM, 0.022 µM and 4.58 µM.
In the case of `CSc1ccc(C[C@H](C)N)cc1`, the inhibition constant (Ki) in experiment [1] is 0.245 µM; in experiment [2], > 100 µM; in experiment [3], 0.133 µM.

The record behind these values is ChEMBL document CHEMBL1143709, “Human and rat monoamine oxidase-A are differentially inhibited by (S)-4-alkylthioamphetamine derivatives: insights from molecular modeling studies” (Bioorg Med Chem, 2007).
